From ChEMBL document CHEMBL1146596, “New lupane derived compounds with pro-apoptotic activity in cancer cells: synthesis and structure-activity relationships” (2003)

tested on: CCRF-CEM; assay: Cytotoxicity against chemosensitive CEM-T lymphoblastc leukemia cell line.; format: functional, Homo sapiens
Outline: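 Cells were kept in DMEM/RPMI 1640 with 10% fetal calf serum, 2 mM glutamine and antibiotics. They were seeded at 2500–30 000 cells/well according to growth characteristics and preincubated 24 h at 37 °C, 5% CO2. Four-fold compound dilutions were tested in duplicate for 72 h. MTT was then added for 1–4 h, the formazan was dissolved in 10% SDS (pH 5.5) overnight, and OD was read at 540 nm. Survival was taken relative to mean control, and TCS50 was derived from dose–response curves.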

SMILES | TCS50 [µM]
CC(=O)OCOC(=O)[C@@]12CC[C@]3(C)[C@H](CC[C@@H]4[C@@]5(C)CC[C@H](OC(C)=O)C(C)(C)[C@@H]5CC[C@]43C)C1=C(C(C)C)C(=O)C2=O | 3
COC(=O)C[C@]1(C(=O)OCOC(=O)C(C)(C)C)CC[C@]2(C)[C@H](CC[C@@H]3[C@@]4(C)CC[C@H](OC(C)=O)C(C)(C)[C@@H]4CC[C@]32C)C1=O | 99
CC(=O)OC[C@]12C=CC(C(C)C)=C1[C@H]1CC[C@@H]3[C@@]4(C)CC[C@H](OC(C)=O)C(C)(C)[C@@H]4CC[C@@]3(C)[C@]1(C)CC2 | >250
COC(=O)C[C@]1(COC(C)=O)CC[C@]2(C)[C@H](CC[C@@H]3[C@@]4(C)CC[C@H](OC(C)=O)C(C)(C)[C@@H]4CC[C@]32C)C1=O | >250
CC(=O)O[C@H]1CC[C@]2(C)[C@H]3CC[C@@H]4C(=O)[C@]5(CC[C@@]4(C)[C@]3(C)CC[C@H]2C1(C)C)COC(=O)C5 | >250
CC(=O)O[C@H]1CC[C@]2(C)[C@H]3CC[C@H](C(=O)O)[C@@](C)(CCC(=O)O)[C@]3(C)CC[C@H]2C1(C)C | >250
COC(=O)C[C@]1(C(=O)OC)CC[C@]2(C)[C@H](CC[C@@H]3[C@@]4(C)CC[C@H](OC(C)=O)C(C)(C)[C@@H]4CC[C@]32C)C1=O | >250
COC(=O)C[C@]1(C(=O)OCOC(C)=O)CC[C@]2(C)[C@H](CC[C@@H]3[C@@]4(C)CC[C@H](OC(C)=O)C(C)(C)[C@@H]4CC[C@]32C)C1=O | 94
CC(=O)OC[C@@]12CC[C@]3(C)[C@H](CC[C@@H]4[C@@]5(C)CC[C@H](OC(C)=O)C(C)(C)[C@@H]5CC[C@]43C)C1=C(C(C)C)C(=O)C2 | 14
COC(=O)[C@@]12CC[C@]3(C)[C@H](CC[C@@H]4[C@@]5(C)CC[C@H](OC(C)=O)C(C)(C)[C@@H]5CC[C@]43C)C1=C(C(C)C)C(=O)OC2=O | 127
CC(=O)OC[C@@]1(CC(=O)C(=O)C(C)C)CC[C@]2(C)[C@H](CC[C@@H]3[C@@]4(C)CC[C@H](OC(C)=O)C(C)(C)[C@@H]4CC[C@]32C)C1=O | >250
CC(=O)O[C@H]1CC[C@]2(C)[C@H]3CC[C@@H]4C5=C(C(C)C)C(=O)C(=O)[C@]5(C(=O)OCOC(=O)C(C)(C)C)CC[C@@]4(C)[C@]3(C)CC[C@H]2C1(C)C | 105.4
COC(=O)C[C@@H]1CC[C@]2(C)[C@H](CC[C@@H]3[C@@]4(C)CC[C@H](OC(C)=O)C(C)(C)[C@@H]4CC[C@]32C)C1=O | 106
CC(=O)OC[C@@]1(CC(=O)O)CC[C@]2(C)[C@H](CC[C@@H]3[C@@]4(C)CC[C@H](OC(C)=O)C(C)(C)[C@@H]4CC[C@]32C)C1=O | 5
COC(=O)CC[C@]1(C)[C@@H](C(=O)OC)CC[C@@H]2[C@@]3(C)CC[C@H](OC(C)=O)C(C)(C)[C@@H]3CC[C@]21C | >250
COC(=O)[C@@]1(CC(=O)O)CC[C@]2(C)[C@H](CC[C@@H]3[C@@]4(C)CC[C@H](OC(C)=O)C(C)(C)[C@@H]4CC[C@]32C)C1=O | 110
CC(=O)O[C@H]1CC[C@]2(C)[C@H]3CC[C@@H]4C5=C(C(C)C)C(=O)C[C@]5(C(=O)O)CC[C@@]4(C)[C@]3(C)CC[C@H]2C1(C)C | >250
CCOC[C@@H]1CC[C@]2(C)[C@H](CC[C@@H]3[C@@]4(C)CC[C@H](OC(C)=O)C(C)(C)[C@@H]4CC[C@]32C)C1=O | 50
COC(=O)[C@@]12CC[C@]3(C)[C@H](CC[C@@H]4[C@@]5(C)CC[C@H](OC(C)=O)C(C)(C)[C@@H]5CC[C@]43C)C1=C(C(C)C)C(=O)C2 | 20.4
COC(=O)[C@]1(COC(C)=O)CC[C@]2(C)[C@H](CC[C@@H]3[C@@]4(C)CC[C@H](OC(C)=O)C(C)(C)[C@@H]4CC[C@]32C)C1=O | 120
